Assay results from different studies.
Lines come from different studies, so protocols differ.
Sample: plasma

CO[C@H]1/C=C\C=C(/C)C(=O)NC2=CC(=O)C(NCCN(C)C)=C(C[C@@H](C)C[C@H](OC)[C@H](O)[C@@H](C)/C=C(\C)[C@@H]1OC(N)=O)C2=O
AUC(0-inf) (human; intravenous, 12 mg/m², patients, infusion): 1220 ng·h/mL

CC(C)(O)c1ccccc1-c1ccc2[nH]c(/C=C/c3ccc(C(F)(F)F)cc3)nc2c1
AUC(0-inf) (male human; oral, 30 mg, single dose, fasted): 5690 ng·h/mL

O=C(/C=C/c1cccc(S(=O)(=O)Nc2ccccc2)c1)NO
AUC(0-inf) (human; intravenous, 1900 mg/m², patients): 72800 ng·h/mL

COC(=O)N[C@@H](C)CNc1nccc(-c2cn(C(C)C)nc2-c2cc(Cl)cc(NS(C)(=O)=O)c2F)n1
AUC(0-inf) (human; oral, 50 mg, single dose): 1880 ng·h/mL

CS(=O)(=O)CCC#N
AUC(0-inf) (human; oral, 1000 mg, single dose, fasted): 930000 ng·h/mL

Cn1cc(-c2ccc(S(=O)(=O)[C@@H]3C[C@@H](C(=O)NC4(C#N)CC4)N(C(=O)C4(C(F)(F)F)CC4)C3)c(C(F)(F)F)c2)cn1
AUC(0-inf) (human; oral, 100 mg, single dose, fasted, healthy volunteers): 10600 ng·h/mL

CCc1nc2c(C)cc(N3CCN(CC(=O)N4CC(O)C4)CC3)cn2c1N(C)c1nc(-c2ccc(F)cc2)c(C#N)s1
AUC(0-inf) (human; oral, 60 mg, single dose, fed, healthy volunteers): 2400 ng·h/mL

COc1ccc([C@@H]2CN(C(=O)[C@@H](O)CO)C[C@@]2(C)[C@@H](C)O)cc1OC1CN(c2ccc(C)cn2)C1
AUC(0-inf) (human; oral, 0.5 mg, single dose, healthy volunteers): 211 ng·h/mL

CNC(=O)c1ccccc1Sc1ccc2c(/C=C/c3ccccn3)n[nH]c2c1
AUC(0-inf) (human; oral, 5 mg, single dose, fasted): 197 ng·h/mL

CC(C)n1cc(C#N)c2cc(-n3cc(C(=O)O)cn3)ccc21
AUC(0-inf) (human; oral, 200 mg, single dose, fasted, healthy volunteers): 44300 ng·h/mL

CCCOc1ccc([C@H]2CNC(=O)N2c2ccc3[nH]cnc3c2)cc1
AUC(0-inf) (human; oral, 200 mg, single dose, fed, healthy volunteers): 2310 ng·h/mL

CCCCC[C@H](O)CC[C@@H]1[C@H]2Cc3cccc(OCC(=O)O)c3C[C@H]2C[C@H]1O
AUC(0-inf) (human; inhaled, 36 µg, single dose, healthy volunteers): 0.7 ng·h/mL

O=C(Nc1c(Cl)cncc1Cl)c1ccc(OC(F)F)c(OCC2CC2)c1
AUC(0-inf) (human; oral, 0.375 mg, multiple doses, once daily): 81.4 ng·h/mL

CN(C)CCCNC(=O)/C(=C/CCCCC(=O)NO)COc1cccc2ccccc12
AUC(0-inf) (human; intravenous, 187.5 mg/m², single dose): 30700 ng·h/mL

CCOc1cc2ncc(C#N)c(Nc3ccc(OCc4ccccn4)c(Cl)c3)c2cc1NC(=O)/C=C/[C@H]1CCCN1C
AUC(0-inf) (human; oral, 80 mg, single dose): 386 ng·h/mL

CCOc1ccc(Cc2cc([C@@H]3S[C@H](CO)[C@@H](O)[C@H](O)[C@H]3O)c(OC)cc2C)cc1
AUC(0-inf) (male human; oral, 5 mg, single dose, fasted): 2010 ng·h/mL

CO[C@H]1CC[C@H](N2C(=O)CNc3ncc(-c4ccc(C(C)(C)O)nc4)nc32)CC1
AUC(0-inf) (human; oral, 60 mg, patients): 2070 ng·h/mL

Nc1ccc(-c2nc([C@H]3CCc4cc(-c5cc(Cl)ccc5-n5cnnn5)cc(=O)n43)c(F)[nH]2)c(F)n1
AUC(0-inf) (human; oral, 80 mg, single dose, fasted): 17500 ng·h/mL

FC(F)(F)c1ccc(CNc2ccc(Cc3c[nH]c4ncc(Cl)cc34)cn2)cn1
AUC(0-inf) (male human; oral, 400 mg, single dose, healthy volunteers): 61300 ng·h/mL

CC(C)[C@](O)(c1ccc2cc(OC(F)F)c(OC(F)F)cc2c1)c1c[nH]nn1
AUC(0-inf) (female human; oral, 450 mg, single dose): 31100 ng·h/mL

C[C@@]1(c2cc(NC(=O)c3ccc(C#N)cn3)ccc2F)C=CSC(N)=N1
AUC(0-inf) (human; oral, 10 mg, single dose): 1040 ng·h/mL

CC(C)(Sc1ccncc1-c1ccc(C#N)c2ccccc12)C(=O)O
AUC(0-inf) (male human; oral, 5 mg, single dose, fasted, healthy volunteers): 121 ng·h/mL

COc1ccc(-n2nc(C(N)=O)c3c2C(=O)N(c2ccc(N4CCCCC4=O)cc2)CC3)cc1
AUC(0-inf) (male human; oral, 50 mg, single dose): 4740 ng·h/mL
